Data as given in ChEMBL document CHEMBL4229371, “Discovery of [1,2,4]triazolo[3,4-b][1,3,4]thiadiazole derivatives as novel, potent and selective c-Met kinase inhibitors: Synthesis, SAR study, and biological activity” (Eur J Med Chem, 2018).

Tests used:
EBC-1 [1] = test: Antiproliferative activity against human EBC1 cells at 5 uM after 72 hrs by Cell Titer-Glo assay; assay type: functional
In short: (§1)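 Cell Titer-Glo viability assay. Exponentially growing cells were plated at 4000 per well in RPMI-1640 with 10% FPS and incubated 12 h at 37 °C in 5% CO2. Compound was then added at the indicated final concentrations and cells were held 72 h at 37 °C in 5% CO2. CTG reagent was applied for 10 min at room temperature. Inhibition % = (1 − Vsample/Vvehicle control) × 100.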

SNU-5 = test: Antiproliferative activity against human SNU5 cells at 5 uM after 72 hrs by Cell Titer-Glo assay; assay type: functional; in short: as §1
MKN-45 [2] = test: Antiproliferative activity against human MKN45 cells at 5 uM after 72 hrs by Cell Titer-Glo assay; assay type: functional; in short: as §1
EBC-1 [3] = test: Antiproliferative activity against human EBC1 cells at 1 uM after 72 hrs by Cell Titer-Glo assay; assay type: functional; in short: as §1
EBC-1 [4] = test: Antiproliferative activity against human EBC1 cells after 72 hrs by Cell Titer-Glo assay; assay type: functional, cell-based; details: EBC-1, 72 h; in short: as §1
MKN-45 [5] = test: Antiproliferative activity against human MKN45 cells at 1 uM after 72 hrs by Cell Titer-Glo assay; assay type: functional; in short: as §1
[6] = biological target: T1, Hepatocyte growth factor receptor (Homo sapiens, UniProt P08581); test: Inhibition of GST-tagged human c-MET preincubated for 20 mins followed by [33P]-ATP addition and measured after 2 hrs by Hot-Spot kinase assay
[7] = biological target: Vascular endothelial growth factor receptor 1 (Homo sapiens) (UniProt P17948); test: Inhibition of GST-tagged human FLT1 at 5 uM preincubated for 20 mins followed by [33P]-ATP addition measured after 2 hrs by Hot-Spot kinase assay
In short: (§2)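 Radiometric filter-binding assay with 5 nM human GST-tagged kinase and substrate. Buffer was 20 mM Hepes pH 7.5, 10 mM MgCl2, 1 mM EGTA, 0.02% Brij35, 0.02 mg/mL BSA, 0.1 mM Na3VO4, 2 mM DTT and 1% DMSO. Compound in DMSO was preincubated with kinase for 20 min at room temperature. 33P-ATP was then added and the reaction ran 2 h at room temperature. IC50 values came from curve fitting.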

[8] = biological target: ALK tyrosine kinase receptor (Homo sapiens) (UniProt Q9UM73); test: Inhibition of GST-tagged human ALK at 5 uM preincubated for 20 mins followed by [33P]-ATP addition measured after 2 hrs by Hot-Spot kinase assay; in short: as §2
[9] = biological target: Mast/stem cell growth factor receptor Kit (Homo sapiens) (UniProt P10721); test: Inhibition of GST-tagged human c-KIT at 5 uM preincubated for 20 mins followed by [33P]-ATP addition measured after 2 hrs by Hot-Spot kinase assay; in short: as §2
[10] = biological target: T2, Receptor-type tyrosine-protein kinase FLT3 (Homo sapiens, UniProt P36888); test: Inhibition of GST-tagged human FLT3 preincubated for 20 mins followed by [33P]-ATP addition measured after 2 hrs by Hot-Spot kinase assay; in short: as §2
T2 sequence (P36888 whole entry): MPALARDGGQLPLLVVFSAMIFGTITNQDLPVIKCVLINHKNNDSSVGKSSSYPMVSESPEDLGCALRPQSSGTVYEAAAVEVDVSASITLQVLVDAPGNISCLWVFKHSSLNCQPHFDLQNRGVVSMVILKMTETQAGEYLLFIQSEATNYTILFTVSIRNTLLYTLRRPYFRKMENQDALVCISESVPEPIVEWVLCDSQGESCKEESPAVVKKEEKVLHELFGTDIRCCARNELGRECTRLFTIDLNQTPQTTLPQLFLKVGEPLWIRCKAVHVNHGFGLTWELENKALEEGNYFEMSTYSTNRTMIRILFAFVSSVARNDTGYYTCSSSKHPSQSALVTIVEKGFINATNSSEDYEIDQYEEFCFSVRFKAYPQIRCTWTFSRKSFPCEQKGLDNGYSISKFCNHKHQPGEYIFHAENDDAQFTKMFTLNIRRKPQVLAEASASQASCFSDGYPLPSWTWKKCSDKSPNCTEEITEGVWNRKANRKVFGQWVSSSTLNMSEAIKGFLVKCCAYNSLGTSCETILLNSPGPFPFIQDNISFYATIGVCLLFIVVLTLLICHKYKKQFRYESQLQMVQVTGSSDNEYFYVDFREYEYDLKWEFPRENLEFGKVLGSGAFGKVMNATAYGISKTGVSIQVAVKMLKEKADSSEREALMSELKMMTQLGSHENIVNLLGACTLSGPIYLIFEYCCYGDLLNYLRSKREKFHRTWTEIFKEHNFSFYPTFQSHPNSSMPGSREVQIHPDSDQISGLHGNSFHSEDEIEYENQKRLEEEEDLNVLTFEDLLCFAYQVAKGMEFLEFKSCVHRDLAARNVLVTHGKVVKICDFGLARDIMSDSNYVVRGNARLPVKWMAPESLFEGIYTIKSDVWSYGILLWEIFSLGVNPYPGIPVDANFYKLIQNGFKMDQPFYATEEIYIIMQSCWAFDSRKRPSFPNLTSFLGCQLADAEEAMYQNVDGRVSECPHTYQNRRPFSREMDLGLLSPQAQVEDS

[11] = biological target: Platelet-derived growth factor receptor alpha (Homo sapiens) (UniProt P16234); test: Inhibition of GST-tagged human PDGFRalpha at 5 uM preincubated for 20 mins followed by [33P]-ATP addition measured after 2 hrs by Hot-Spot kinase assay; in short: as §2
[12] = biological target: Angiopoietin-1 receptor (Homo sapiens) (UniProt Q02763); test: Inhibition of GST-tagged human TIE2 at 5 uM preincubated for 20 mins followed by [33P]-ATP addition measured after 2 hrs by Hot-Spot kinase assay; in short: as §2
[13] = biological target: BDNF/NT-3 growth factors receptor (Homo sapiens) (UniProt Q16620); test: Inhibition of GST-tagged human TRKB at 5 uM preincubated for 20 mins followed by [33P]-ATP addition measured after 2 hrs by Hot-Spot kinase assay; in short: as §2
[14] = biological target: Proto-oncogene tyrosine-protein kinase receptor Ret (Homo sapiens) (UniProt P07949); test: Inhibition of GST-tagged human RET at 5 uM preincubated for 20 mins followed by [33P]-ATP addition measured after 2 hrs by Hot-Spot kinase assay; in short: as §2
[15] = biological target: Receptor-type tyrosine-protein kinase FLT3 (Homo sapiens) (UniProt P36888); test: Inhibition of GST-tagged human FLT3 at 5 uM preincubated for 20 mins followed by [33P]-ATP addition measured after 2 hrs by Hot-Spot kinase assay; in short: as §2
[16] = biological target: Tyrosine-protein kinase receptor UFO (Homo sapiens) (UniProt P30530); test: Inhibition of GST-tagged human AXL at 5 uM preincubated for 20 mins followed by [33P]-ATP addition measured after 2 hrs by Hot-Spot kinase assay; in short: as §2
[17] = biological target: Tyrosine-protein kinase ABL1 (Homo sapiens) (UniProt P00519); test: Inhibition of GST-tagged human ABL1 at 5 uM preincubated for 20 mins followed by [33P]-ATP addition measured after 2 hrs by Hot-Spot kinase assay; in short: as §2
[18] = biological target: T1, Hepatocyte growth factor receptor; test: Inhibition of HGF-induced c-MET phosphorylation at Tyr1234/1235 in human MKN45 cells after 1 hr by Western blot analysis; assay type: cell-based
In short: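 MKN45 cells were plated at 2x10^4 per well in RPMI-1640 with 10% FPS and treated with a range of doses for 1 h. Lysis was in ice-cold RIPA with protease inhibitors. Lysate holding 30 µg protein (BCA) was run on SDS-PAGE and blotted to PVDF. Membranes were blocked in 5% skim milk, given primary antibody overnight at 4 °C, then HRP secondary for 1 h at room temperature, and read by ECL.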

[19] = biological target: Vascular endothelial growth factor receptor 2 (Homo sapiens) (UniProt P35968); test: Inhibition of GST-tagged human KDR at 5 uM preincubated for 20 mins followed by [33P]-ATP addition measured after 2 hrs by Hot-Spot kinase assay; in short: as §2
[20] = biological target: Tyrosine-protein kinase Lck (Homo sapiens) (UniProt P06239); test: Inhibition of GST-tagged human LCK at 5 uM preincubated for 20 mins followed by [33P]-ATP addition measured after 2 hrs by Hot-Spot kinase assay; in short: as §2

T1 sequence (P08581 whole entry): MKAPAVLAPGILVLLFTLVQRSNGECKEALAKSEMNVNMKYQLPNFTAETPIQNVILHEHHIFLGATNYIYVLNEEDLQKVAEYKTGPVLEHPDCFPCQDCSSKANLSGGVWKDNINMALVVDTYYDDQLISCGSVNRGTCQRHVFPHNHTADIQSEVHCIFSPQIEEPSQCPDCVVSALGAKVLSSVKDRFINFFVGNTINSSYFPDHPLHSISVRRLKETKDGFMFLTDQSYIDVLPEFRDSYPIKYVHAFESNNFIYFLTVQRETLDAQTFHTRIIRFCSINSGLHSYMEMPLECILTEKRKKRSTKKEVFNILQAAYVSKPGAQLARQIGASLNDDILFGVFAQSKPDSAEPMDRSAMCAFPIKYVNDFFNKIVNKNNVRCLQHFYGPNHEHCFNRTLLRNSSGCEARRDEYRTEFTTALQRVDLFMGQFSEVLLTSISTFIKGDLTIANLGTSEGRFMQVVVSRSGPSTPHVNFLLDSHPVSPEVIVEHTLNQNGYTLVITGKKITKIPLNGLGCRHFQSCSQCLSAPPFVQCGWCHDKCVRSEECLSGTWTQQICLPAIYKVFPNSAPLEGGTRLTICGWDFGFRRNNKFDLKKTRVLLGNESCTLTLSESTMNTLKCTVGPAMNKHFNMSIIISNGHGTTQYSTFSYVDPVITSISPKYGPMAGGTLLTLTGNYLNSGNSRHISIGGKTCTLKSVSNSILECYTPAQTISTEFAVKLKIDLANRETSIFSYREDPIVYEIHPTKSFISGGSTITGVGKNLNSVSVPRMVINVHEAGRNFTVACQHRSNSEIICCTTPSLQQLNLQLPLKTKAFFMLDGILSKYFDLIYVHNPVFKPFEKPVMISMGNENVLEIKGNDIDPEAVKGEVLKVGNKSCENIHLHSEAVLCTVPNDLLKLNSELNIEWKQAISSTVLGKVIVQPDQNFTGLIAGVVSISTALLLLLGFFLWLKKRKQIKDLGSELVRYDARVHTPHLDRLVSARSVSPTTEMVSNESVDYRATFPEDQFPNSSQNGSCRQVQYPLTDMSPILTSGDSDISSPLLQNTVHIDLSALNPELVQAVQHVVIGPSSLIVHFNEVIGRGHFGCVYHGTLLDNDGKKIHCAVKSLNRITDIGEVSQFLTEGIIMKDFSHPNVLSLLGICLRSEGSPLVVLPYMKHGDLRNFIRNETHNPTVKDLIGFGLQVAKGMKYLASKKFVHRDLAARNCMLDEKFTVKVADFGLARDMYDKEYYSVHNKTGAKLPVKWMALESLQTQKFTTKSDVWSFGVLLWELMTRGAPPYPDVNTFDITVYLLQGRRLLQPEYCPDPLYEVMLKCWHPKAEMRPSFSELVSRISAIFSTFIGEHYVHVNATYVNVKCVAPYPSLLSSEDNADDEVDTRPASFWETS
Sequence of Tyrosine-protein kinase receptor UFO (Homo sapiens) (P30530 whole entry): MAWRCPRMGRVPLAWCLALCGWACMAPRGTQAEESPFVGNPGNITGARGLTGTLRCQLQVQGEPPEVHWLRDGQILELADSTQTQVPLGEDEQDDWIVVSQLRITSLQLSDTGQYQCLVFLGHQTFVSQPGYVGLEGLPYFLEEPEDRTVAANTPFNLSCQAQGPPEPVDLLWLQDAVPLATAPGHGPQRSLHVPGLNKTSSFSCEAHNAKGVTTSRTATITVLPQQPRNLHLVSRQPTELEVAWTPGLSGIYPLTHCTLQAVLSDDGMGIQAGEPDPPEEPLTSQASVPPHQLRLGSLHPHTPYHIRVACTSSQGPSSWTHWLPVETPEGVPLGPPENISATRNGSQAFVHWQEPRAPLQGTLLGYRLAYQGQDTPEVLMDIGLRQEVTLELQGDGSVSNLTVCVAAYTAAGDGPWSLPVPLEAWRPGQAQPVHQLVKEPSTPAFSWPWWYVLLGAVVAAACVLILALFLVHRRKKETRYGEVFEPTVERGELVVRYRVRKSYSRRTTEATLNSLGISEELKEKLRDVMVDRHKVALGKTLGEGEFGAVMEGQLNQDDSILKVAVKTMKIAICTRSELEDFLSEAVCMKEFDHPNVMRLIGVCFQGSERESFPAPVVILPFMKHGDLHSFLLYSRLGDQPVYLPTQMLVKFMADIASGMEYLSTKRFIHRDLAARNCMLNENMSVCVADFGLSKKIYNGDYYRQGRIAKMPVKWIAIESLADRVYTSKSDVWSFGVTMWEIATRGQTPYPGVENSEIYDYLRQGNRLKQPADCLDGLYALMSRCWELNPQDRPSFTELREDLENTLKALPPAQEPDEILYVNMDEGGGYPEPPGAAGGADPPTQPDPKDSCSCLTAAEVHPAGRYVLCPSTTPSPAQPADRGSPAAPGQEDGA
Sequence of ALK tyrosine kinase receptor (Homo sapiens) (Q9UM73 19-1620 limits assumed): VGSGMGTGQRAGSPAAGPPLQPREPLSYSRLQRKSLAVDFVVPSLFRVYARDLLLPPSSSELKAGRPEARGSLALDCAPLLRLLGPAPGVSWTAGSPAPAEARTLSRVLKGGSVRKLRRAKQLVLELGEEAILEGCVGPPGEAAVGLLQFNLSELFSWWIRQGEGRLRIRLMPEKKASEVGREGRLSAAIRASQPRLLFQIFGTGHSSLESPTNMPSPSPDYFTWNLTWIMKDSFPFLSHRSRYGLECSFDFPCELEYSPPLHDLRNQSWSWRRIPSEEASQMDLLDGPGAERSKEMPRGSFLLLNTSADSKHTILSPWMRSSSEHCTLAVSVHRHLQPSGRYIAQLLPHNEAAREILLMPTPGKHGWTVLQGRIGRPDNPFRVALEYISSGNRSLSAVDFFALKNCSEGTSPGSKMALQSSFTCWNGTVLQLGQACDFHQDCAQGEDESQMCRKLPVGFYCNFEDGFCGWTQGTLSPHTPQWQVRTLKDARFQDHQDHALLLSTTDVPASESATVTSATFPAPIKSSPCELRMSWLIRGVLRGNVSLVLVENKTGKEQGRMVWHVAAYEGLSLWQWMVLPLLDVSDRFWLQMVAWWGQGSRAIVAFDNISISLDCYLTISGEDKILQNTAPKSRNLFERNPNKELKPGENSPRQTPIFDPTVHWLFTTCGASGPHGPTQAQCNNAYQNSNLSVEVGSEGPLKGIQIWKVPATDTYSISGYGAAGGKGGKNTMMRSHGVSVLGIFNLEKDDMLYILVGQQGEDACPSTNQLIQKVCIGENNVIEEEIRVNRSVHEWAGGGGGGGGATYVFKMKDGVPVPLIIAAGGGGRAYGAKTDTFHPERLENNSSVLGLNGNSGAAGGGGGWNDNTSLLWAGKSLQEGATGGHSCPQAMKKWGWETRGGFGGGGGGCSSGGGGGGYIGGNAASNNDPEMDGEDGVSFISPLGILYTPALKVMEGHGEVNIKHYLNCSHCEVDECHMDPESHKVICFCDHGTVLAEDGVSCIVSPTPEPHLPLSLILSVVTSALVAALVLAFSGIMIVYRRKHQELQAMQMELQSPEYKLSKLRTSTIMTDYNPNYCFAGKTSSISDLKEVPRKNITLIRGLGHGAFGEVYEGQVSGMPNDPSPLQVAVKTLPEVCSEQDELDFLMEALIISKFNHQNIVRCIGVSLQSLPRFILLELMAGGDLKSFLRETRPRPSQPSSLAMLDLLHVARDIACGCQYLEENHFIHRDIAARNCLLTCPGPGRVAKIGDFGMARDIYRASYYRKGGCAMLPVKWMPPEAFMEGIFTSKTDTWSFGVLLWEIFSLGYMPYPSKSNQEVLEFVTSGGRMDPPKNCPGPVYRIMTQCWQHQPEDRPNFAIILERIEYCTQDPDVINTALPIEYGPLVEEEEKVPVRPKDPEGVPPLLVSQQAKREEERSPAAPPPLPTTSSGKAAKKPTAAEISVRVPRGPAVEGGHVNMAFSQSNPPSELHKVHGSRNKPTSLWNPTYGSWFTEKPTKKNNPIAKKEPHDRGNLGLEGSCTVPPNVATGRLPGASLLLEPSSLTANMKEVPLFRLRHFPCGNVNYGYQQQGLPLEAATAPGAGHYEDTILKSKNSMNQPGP
Sequence of Tyrosine-protein kinase ABL1 (Homo sapiens) (P00519 whole entry): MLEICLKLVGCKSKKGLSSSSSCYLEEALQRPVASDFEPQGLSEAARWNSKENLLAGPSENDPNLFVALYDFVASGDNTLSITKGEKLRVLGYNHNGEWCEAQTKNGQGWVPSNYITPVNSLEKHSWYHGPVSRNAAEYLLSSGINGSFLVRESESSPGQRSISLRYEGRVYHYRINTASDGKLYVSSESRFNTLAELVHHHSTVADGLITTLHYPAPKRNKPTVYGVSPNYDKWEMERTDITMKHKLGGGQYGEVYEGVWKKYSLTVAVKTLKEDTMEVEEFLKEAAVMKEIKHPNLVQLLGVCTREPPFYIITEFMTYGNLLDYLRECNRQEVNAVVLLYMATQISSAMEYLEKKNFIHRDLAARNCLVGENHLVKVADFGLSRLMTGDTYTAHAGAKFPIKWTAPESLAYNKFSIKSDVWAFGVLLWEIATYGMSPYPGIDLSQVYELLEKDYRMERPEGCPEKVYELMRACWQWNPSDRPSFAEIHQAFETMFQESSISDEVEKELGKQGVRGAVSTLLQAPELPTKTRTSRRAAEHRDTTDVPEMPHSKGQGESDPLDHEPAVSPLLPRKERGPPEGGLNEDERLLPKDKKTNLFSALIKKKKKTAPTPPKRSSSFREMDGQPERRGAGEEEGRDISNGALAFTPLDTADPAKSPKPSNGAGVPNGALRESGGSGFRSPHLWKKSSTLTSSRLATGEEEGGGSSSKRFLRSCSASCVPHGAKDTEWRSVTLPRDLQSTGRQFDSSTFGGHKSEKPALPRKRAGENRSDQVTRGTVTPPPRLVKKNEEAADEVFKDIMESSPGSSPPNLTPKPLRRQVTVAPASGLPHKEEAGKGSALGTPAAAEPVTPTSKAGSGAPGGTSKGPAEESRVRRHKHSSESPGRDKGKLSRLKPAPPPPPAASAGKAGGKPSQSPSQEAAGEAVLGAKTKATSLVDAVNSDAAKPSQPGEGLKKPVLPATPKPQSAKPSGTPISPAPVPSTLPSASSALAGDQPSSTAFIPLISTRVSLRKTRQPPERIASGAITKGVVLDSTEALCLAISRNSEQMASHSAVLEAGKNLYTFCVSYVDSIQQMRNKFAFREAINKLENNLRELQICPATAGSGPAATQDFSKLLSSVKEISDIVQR

SMILES | Activity (EBC-1 [1]) | Activity (SNU-5) | Activity (MKN-45 [2]) | Activity (EBC-1 [3]) | IC50 (EBC-1 [4]) | Activity (MKN-45 [5]) | IC50 [6] | other results
COc1ccc2c(OCc3nnc4sc(-c5ccn(C6CCCC6)c5)nn34)ccnc2c1 | 72.1% | 42% | 47.6% | 41.3% |  |  |  | 
COc1ccc2[nH]c(-c3nn4c(COc5ccnc6cc(OC)ccc56)nnc4s3)cc2c1 | 84% | 60% | 61.2% | 82.2% | 85.6 nM | 75.3% |  | 
COc1ccc2c(OCc3nnc4sc(-c5ccncc5)nn34)ccnc2c1 | 83.7% | 65.7% | 73% | 91.6% | 289 nM | 73.8% |  | 
COc1ccc2c(OCc3nnc4sc(-c5cc[nH]c5)nn34)ccnc2c1 | 85.9% | 71.5% | 70.5% | 90.6% | 353 nM | 71.1% |  | 
COc1cccc(-c2nn3c(COc4ccnc5cc(OC)ccc45)nnc3s2)c1 | 85.4% | 65.7% | 66.6% | 91.5% | 472 nM | 37.8% |  | 
COc1ccc(Cc2nnc3sc(-c4cc5ccccc5[nH]4)nn23)cc1 | 87.3% | 70.2% | 76.3% | 86.5% | 107 nM | 78.1% | 0.0793 µM | 
COCCn1ccc(-c2nn3c(COc4ccnc5cc(OC)ccc45)nnc3s2)c1 | 78.6% | 46.1% | 73% | 89% | 327 nM | 71.1% |  | 
COc1ccc2c(OCc3nnc4sc(-c5ccc[nH]5)nn34)ccnc2c1 | 83.7% | 72.4% | 76.8% | 80.5% | 149 nM | 79.3% |  | 
Cn1cc(C(=O)Oc2ccc(Cc3nnc4sc(-c5cnn(C)c5)nn34)cc2)cn1 |  |  |  |  |  |  | > 10 µM | 
C[C@@H](Oc1cc(-c2cnn(C3CCNCC3)c2)cnc1N)c1c(Cl)ccc(F)c1Cl [CRIZOTINIB] | 94.4% | 80% | 77.7% | 93.1% | 39 nM | 82.6% |  | 
COc1ccc(-c2nn3c(COc4ccnc5cc(OC)ccc45)nnc3s2)cc1 | 85.2% | 74.5% | 72% | 89.1% | 161 nM | 76.4% |  | 
CN(C)C(=O)COc1ccc(Cc2nnc3sc(-c4cnn(C)c4)nn23)cc1 |  |  |  |  |  |  | > 10 µM | 
COc1ccc2c(OCc3nnc4sc(-c5cccn5C)nn34)ccnc2c1 | 86.3% | 14.5% | 28.1% | 7.4% |  |  |  | 
Cn1cc(-c2nn3c(Cc4ccc(OCCN5CCOCC5)cc4)nnc3s2)cn1 |  |  |  |  |  |  | > 10 µM | 
COc1ccc2c(OCc3nnc4sc(-c5ccc(F)cc5)nn34)ccnc2c1 | 83.1% | 65.8% | 71% | 89.4% | 187 nM | 68.5% |  | 
COc1ccc2c(OCc3nnc4sc(-c5ccn(CC6CC6)c5)nn34)ccnc2c1 | 75.9% | 52.2% | 66.6% | 87.2% | 351 nM | 41.1% |  | 
COc1ccc2c(OCc3nnc4sc(-c5cccc(F)c5)nn34)ccnc2c1 | 81.4% | 66.3% | 71.3% | 86.7% | 504 nM | 13.2% |  | 
COc1ccc2c(OCc3nnc4sc(-c5cc6cc(F)ccc6[nH]5)nn34)ccnc2c1 | 42.3% | 54.4% | 47.7% |  |  |  |  | 
COc1ccc2c(OCc3nnc4sc(-c5cc6ccccc6n5C)nn34)ccnc2c1 | 87% | 67.7% | 74.1% | 91.6% | 313 nM | 60.8% |  | 
COc1ccc2c(OCc3nnc4sc(-c5cnn(C)c5)nn34)ccnc2c1 | 84.4% | 68.7% | 71.9% | 90.9% | 88 nM | 73.6% | 0.00202 µM | inhibition [7]: 0.28%; inhibition [8]: -1.59%; inhibition [9]: 10.9%; IC50 [10]: 1370 nM; inhibition [11]: -3.29%; inhibition [12]: -7.71%; inhibition [13]: 0.04%; inhibition [14]: -0.73%; inhibition [15]: 69.7%; inhibition [16]: 11.1%; inhibition [17]: 14.9%; inhibition [18]: Dose-dependent effect; inhibition [19]: -3.93%; inhibition [20]: -0.81%
CNC(=O)COc1ccc(Cc2nnc3sc(-c4cnn(C)c4)nn23)cc1 |  |  |  |  |  |  | > 10 µM | 
O=C(Oc1ccc(Cc2nnc3sc(-c4cc5ccccc5[nH]4)nn23)cc1)c1cc2ccccc2[nH]1 |  |  |  |  |  |  | > 10 µM | 
COc1ccc2c(OCc3nnc4sc(-c5cc(F)c(F)c(F)c5)nn34)ccnc2c1 | 84.5% | 44.7% | 29.8% | 89.3% | 403 nM |  |  | 
